Source: PMC11756393 (Scientific Reports, 2025)

Tests used:
L. tropica promastigotes = assay: MTT assay on promastigotes; assay type: cell-based, Leishmania tropica; settings: for Combined effect with meglumine antimonate on promastigotes (in words): combination with MA, compared with MA monotherapy; for Inhibitory activity on promastigotes (in words): compound alone, compared with meglumine antimonate
In short: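 L. tropica promastigotes grown at 24 °C in RPMI 1640 with 10% FBS, seeded at 5 × 10^5 cells/ml and left overnight. Test compound then added in triplicate for 72 h. MTT for 4 h, formazan dissolved in DMSO, absorbance read at 490 nm. IC50 from nonlinear regression against untreated control. Meglumine antimonate combinations scored by combination index and isobologram additivity line.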

[1] = tested on: macrophages (human monocytes THP-1 differentiated); assay: MTT cytotoxicity assay on macrophages; assay type: cell-based; settings: SI as a marker of toxicity
In short: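 THP-1 monocytes were differentiated to macrophages and grown at 37 °C, 5% CO2 in RPMI 1640 with 10% FBS. Test compound added in triplicate; untreated wells and medium with 1% DMSO served as controls. After 72 h, MTT was added for 4 h, formazan dissolved in DMSO and absorbance read at 490 nm. CC50 by probit analysis, mean ± SD; SI = CC50/amastigote IC50.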

Row | Compound | Combined effect with meglumine antimonate on promastigotes (in words) (L. tropica promastigotes) | Inhibitory activity on promastigotes (in words) (L. tropica promastigotes) | Safety for mammalian macrophages judged by SI (in words) [1]
1 | O=[N+]([O-])C1=Cc2ccccc2OC1c1cccc(OCc2ccc(Cl)cc2)c1 (stereo not drawn) [Compound 4n, 2-(3-((4-chlorobenzyl)oxy)phenyl)-3-nitro-2H-chromene] | most pronounced synergistic effects | comparable to meglumine antimonate | highly safe
2 | O=[N+]([O-])C1=Cc2ccccc2OC1c1cccc(OCc2ccc([N+](=O)[O-])cc2)c1 (stereo not drawn) [Compound 4o, 3-nitro-2-(3-((4-nitrobenzyl)oxy)phenyl)-2H-chromene] | most pronounced synergistic effects | comparable to meglumine antimonate | highly safe
3 | COc1ccc(C2Oc3ccccc3C=C2[N+](=O)[O-])cc1 (stereo not drawn) [Compound 4d, 2-(4-methoxyphenyl)-3-nitro-2H-chromene] |  |  | highly safe
4 | Cc1ccc(COc2cccc(C3Oc4ccccc4C=C3[N+](=O)[O-])c2)cc1 (stereo not drawn) [Compound 4k, 2-(3-((4-methylbenzyl)oxy)phenyl)-3-nitro-2H-chromene] | most pronounced synergistic effects | comparable to meglumine antimonate | 
